# Data reported in ChEMBL document CHEMBL1129580, “Endogenous natriuretic factors. 5. Synthesis and biological activity of a natriuretic metabolite of diltiazem and its derivatives” (1996).
# Tests used:
# Rattus norvegicus [1] = assay: Diuretic effect was evaluated in the conscious female rat by natriuretic assay involving metabolic caging at dose 30 mg/kg; type: functional, Urine
# Outline: (§1)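 Rats housed singly in metabolic cages 1-2 days beforehand and acclimated to oral gavage with 3 mL/kg tap water; food and water withdrawn 2 h pre-test. Oral saline volume load, 25 mL/kg, then compound by gavage as 1% CMC suspension (1 mL/kg); 1% CMC vehicle control. Six rats per group. 5 h urine collected; volume, Na+, K+ measured. Outliers >2 SD removed; ANOVA, Scheffe F test.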
# Rattus norvegicus [2] = assay: Natriuretic effect was evaluated in the conscious female rat by natriuretic assay involving metabolic caging at dose 30 mg/kg; type: functional; outline: as §1
# Rattus norvegicus [3] = assay: Kaliuretic effect was evaluated in the conscious female rat by natriuretic assay involving metabolic caging at dose 30 mg/kg; type: functional; outline: as §1
# Rattus norvegicus [4] = assay: Kaliuretic effect was evaluated in the conscious female rat by natriuretic assay involving metabolic caging at dose 20 mg/kg; type: functional; outline: as §1
# Rattus norvegicus [5] = assay: Natriuretic effect was evaluated in the conscious female rat by natriuretic assay involving metabolic caging at dose 20 mg/kg; type: functional; outline: as §1
# Rattus norvegicus [6] = assay: Diuretic effect was evaluated in the conscious female rat by natriuretic assay involving metabolic caging at dose 20 mg/kg; type: functional, Urine; outline: as §1
# Rattus norvegicus [7] = assay: Diuretic effect was evaluated in the conscious female rat by natriuretic assay involving metabolic caging at dose 10 mg/kg; type: functional, Urine; outline: as §1
# Rattus norvegicus [8] = assay: Natriuretic effect was evaluated in the conscious female rat by natriuretic assay involving metabolic caging at dose 10 mg/kg; type: functional; outline: as §1
# Rattus norvegicus [9] = assay: Kaliuretic effect was evaluated in the conscious female rat by natriuretic assay involving metabolic caging at dose 10 mg/kg; type: functional; outline: as §1
# Rattus norvegicus [10] = assay: Kaliuretic effect was evaluated in the conscious female rat by natriuretic assay involving metabolic caging at dose 50 mg/kg; type: functional; outline: as §1
# Rattus norvegicus [11] = assay: Diuretic effect was evaluated in the conscious female rat by natriuretic assay involving metabolic caging at dose 50 mg/kg; type: functional, Urine; outline: as §1
# Rattus norvegicus [12] = assay: Natriuretic effect was evaluated in the conscious female rat by natriuretic assay involving metabolic caging at dose 50 mg/kg; type: functional; outline: as §1
# Rattus norvegicus [13] = assay: Natriuretic effect was evaluated in the conscious female rat by natriuretic assay involving metabolic caging at dose 5 mg/kg; type: functional; outline: as §1
# Rattus norvegicus [14] = assay: Diuretic effect was evaluated in the conscious female rat by natriuretic assay involving metabolic caging at dose 5 mg/kg; type: functional, Urine; outline: as §1
# Rattus norvegicus [15] = assay: Kaliuretic effect was evaluated in the conscious female rat by natriuretic assay involving metabolic caging at dose 5 mg/kg; type: functional; outline: as §1
smiles,measurement,setting,value
NS(=O)(=O)c1cc(C(=O)O)c(NCc2ccco2)cc1Cl [FUROSEMIDE],Diuretic activity,Rattus norvegicus [1],2.6 mL/g
same,Natriuretic activity,Rattus norvegicus [2],<2.5 µM/g
same,Kaliuretic activity,Rattus norvegicus [3],<1.6 µM/g
same,Kaliuretic activity,Rattus norvegicus [4],<1.1 µM/g
same,Natriuretic activity,Rattus norvegicus [5],<1.1 µM/g
same,Diuretic activity,Rattus norvegicus [6],1.3 mL/g
COc1ccc([C@@H]2Sc3ccccc3N(CCO)C(=O)[C@@H]2OC(C)=O)cc1,Diuretic activity,Rattus norvegicus [7],1.3 mL/g
same,Natriuretic activity,Rattus norvegicus [8],<1.25 µM/g
same,Kaliuretic activity,Rattus norvegicus [9],0.7 µM/g
same,Kaliuretic activity,Rattus norvegicus [4],<0.67 µM/g
same,Natriuretic activity,Rattus norvegicus [5],<1.35 µM/g
same,Diuretic activity,Rattus norvegicus [6],1.28 mL/g
COc1ccc([C@@H]2Sc3ccccc3N(CC(=O)O)C(=O)[C@@H]2O)cc1,Diuretic activity,Rattus norvegicus [1],2.1 mL/g
same,Kaliuretic activity,Rattus norvegicus [10],1.23 µM/g
same,Natriuretic activity,Rattus norvegicus [2],<2.1 µM/g
same,Diuretic activity,Rattus norvegicus [11],1.85 mL/g
same,Diuretic activity,Rattus norvegicus [7],2 mL/g
same,Natriuretic activity,Rattus norvegicus [8],<2 µM/g
same,Kaliuretic activity,Rattus norvegicus [9],1.1 µM/g
same,Kaliuretic activity,Rattus norvegicus [3],1.07 µM/g
same,Kaliuretic activity,Rattus norvegicus [4],1.15 µM/g
same,Natriuretic activity,Rattus norvegicus [5],<1.6 µM/g
same,Diuretic activity,Rattus norvegicus [6],1.7 mL/g
same,Natriuretic activity,Rattus norvegicus [12],<1.95 µM/g
CCOC(=O)CN1C(=O)[C@H](O)[C@H](c2ccc(OC)cc2)Sc2ccccc21,Diuretic activity,Rattus norvegicus [1],1.5 mL/g
same,Kaliuretic activity,Rattus norvegicus [10],1 µM/g
same,Natriuretic activity,Rattus norvegicus [2],<1.6 µM/g
same,Diuretic activity,Rattus norvegicus [11],1.3 mL/g
same,Diuretic activity,Rattus norvegicus [7],1.7 mL/g
same,Natriuretic activity,Rattus norvegicus [8],<2 µM/g
same,Kaliuretic activity,Rattus norvegicus [9],<1.1 µM/g
same,Kaliuretic activity,Rattus norvegicus [3],<0.75 µM/g
same,Natriuretic activity,Rattus norvegicus [12],<1.25 µM/g
COc1ccc([C@@H]2Sc3ccccc3N(CCO)C[C@@H]2O)cc1,Diuretic activity,Rattus norvegicus [1],1.75 mL/g
same,Kaliuretic activity,Rattus norvegicus [10],0.97 µM/g
same,Natriuretic activity,Rattus norvegicus [2],<1.6 µM/g
same,Diuretic activity,Rattus norvegicus [11],1.6 mL/g
same,Diuretic activity,Rattus norvegicus [7],1.7 mL/g
same,Natriuretic activity,Rattus norvegicus [8],<2 µM/g
same,Kaliuretic activity,Rattus norvegicus [9],<1 µM/g
same,Kaliuretic activity,Rattus norvegicus [3],<0.9 µM/g
same,Natriuretic activity,Rattus norvegicus [12],<1.65 µM/g
COc1ccc([C@@H]2Sc3ccccc3N(CCN(C)C)C(=O)[C@@H]2OC(C)=O)cc1 [DILTIAZEM],Diuretic activity,Rattus norvegicus [7],1.6 mL/g
same,Natriuretic activity,Rattus norvegicus [8],<1.4 µM/g
same,Kaliuretic activity,Rattus norvegicus [9],<0.8 µM/g
same,Kaliuretic activity,Rattus norvegicus [4],0.7 µM/g
same,Natriuretic activity,Rattus norvegicus [5],<1.6 µM/g
same,Diuretic activity,Rattus norvegicus [6],1.8 mL/g
COc1ccc([C@@H]2Sc3ccccc3N(CCOC(C)=O)C(=O)[C@@H]2OC(C)=O)cc1,Kaliuretic activity,Rattus norvegicus [10],<0.7 µM/g
same,Diuretic activity,Rattus norvegicus [11],1.3 mL/g
same,Diuretic activity,Rattus norvegicus [7],1.3 mL/g
same,Natriuretic activity,Rattus norvegicus [8],<1.35 µM/g
same,Kaliuretic activity,Rattus norvegicus [9],<0.95 µM/g
same,Natriuretic activity,Rattus norvegicus [12],<1.55 µM/g
COc1ccc([C@@H]2Sc3ccccc3N(CCO)C(=O)[C@@H]2O)cc1,Kaliuretic activity,Rattus norvegicus [10],<0.8 µM/g
same,Diuretic activity,Rattus norvegicus [11],1.6 mL/g
same,Natriuretic activity,Rattus norvegicus [13],<1.6 µM/g
same,Diuretic activity,Rattus norvegicus [7],2.1 mL/g
same,Natriuretic activity,Rattus norvegicus [8],<2.5 µM/g
same,Kaliuretic activity,Rattus norvegicus [9],1.1 µM/g
same,Diuretic activity,Rattus norvegicus [14],1.7 mL/g
same,Kaliuretic activity,Rattus norvegicus [4],<1.05 µM/g
same,Natriuretic activity,Rattus norvegicus [5],<1.9 µM/g
same,Diuretic activity,Rattus norvegicus [6],1.8 mL/g
same,Natriuretic activity,Rattus norvegicus [12],<0.9 µM/g
same,Kaliuretic activity,Rattus norvegicus [15],1 µM/g
COc1ccc([C@@H]2Sc3ccccc3N(CC(=O)O)C(=O)[C@@H]2OC(C)=O)cc1,Diuretic activity,Rattus norvegicus [1],2.25 mL/g
same,Kaliuretic activity,Rattus norvegicus [10],1.25 µM/g
same,Natriuretic activity,Rattus norvegicus [2],<2.1 µM/g
same,Diuretic activity,Rattus norvegicus [11],2.1 mL/g
same,Diuretic activity,Rattus norvegicus [7],1.92 mL/g
same,Natriuretic activity,Rattus norvegicus [8],<2 µM/g
same,Kaliuretic activity,Rattus norvegicus [9],<0.9 µM/g
same,Kaliuretic activity,Rattus norvegicus [3],1.2 µM/g
same,Kaliuretic activity,Rattus norvegicus [4],<1.08 µM/g
same,Natriuretic activity,Rattus norvegicus [5],<1.55 µM/g
same,Diuretic activity,Rattus norvegicus [6],1.75 mL/g
same,Natriuretic activity,Rattus norvegicus [12],1.7 µM/g
